Experimental findings from ChEMBL document CHEMBL2150931, “Design, synthesis, and biological activity of a novel series of human sirtuin-2-selective inhibitors” (J Med Chem, 2012) are described below.

Assay [1] deals with T1, NAD-dependent protein deacetylase sirtuin-1 (Homo sapiens, UniProt Q96EB6).
T1 sequence (Q96EB6 whole entry): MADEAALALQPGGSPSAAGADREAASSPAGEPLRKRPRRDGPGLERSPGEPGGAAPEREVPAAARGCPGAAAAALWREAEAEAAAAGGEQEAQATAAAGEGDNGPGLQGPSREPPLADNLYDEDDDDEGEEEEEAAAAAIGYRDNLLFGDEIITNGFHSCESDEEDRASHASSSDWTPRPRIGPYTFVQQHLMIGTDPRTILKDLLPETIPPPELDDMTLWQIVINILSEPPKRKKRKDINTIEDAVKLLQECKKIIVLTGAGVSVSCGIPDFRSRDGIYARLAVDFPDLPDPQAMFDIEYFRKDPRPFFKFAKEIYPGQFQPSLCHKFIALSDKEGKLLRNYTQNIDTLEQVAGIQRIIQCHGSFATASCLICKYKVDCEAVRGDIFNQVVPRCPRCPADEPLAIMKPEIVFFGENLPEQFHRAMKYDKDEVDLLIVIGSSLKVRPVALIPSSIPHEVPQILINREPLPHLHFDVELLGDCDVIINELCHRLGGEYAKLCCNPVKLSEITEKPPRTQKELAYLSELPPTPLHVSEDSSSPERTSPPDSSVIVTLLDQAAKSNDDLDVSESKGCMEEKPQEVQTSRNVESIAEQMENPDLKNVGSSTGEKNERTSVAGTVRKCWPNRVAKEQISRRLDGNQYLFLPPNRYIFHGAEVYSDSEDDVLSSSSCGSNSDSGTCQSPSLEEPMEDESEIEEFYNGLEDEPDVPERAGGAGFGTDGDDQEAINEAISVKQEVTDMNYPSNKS
Nature of the assay: Inhibition of human recombinant SIRT1 using Fluor de Lys-SIRT as substrate incubated for 60 mins prior to substrate addition measured after 60 mins by fluorimetric analysis. The method, boiled down: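 Human recombinant SIRT1 run the same way: 60 min at 37 °C with 1 mM NAD⁺ and serial compound dilutions, then 25 μM Fluor de Lys-SIRT substrate for 60 min. Stopped with nicotinamide-containing Developer II and read 45 min later at ex 360/em 460 nm. IC₅₀ from logit regression of % inhibition vs control; means of ≥3 experiments.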

Assay [2] has as its target T2, NAD-dependent protein deacetylase sirtuin-2 (Homo sapiens) (UniProt Q8IXJ6).
T2 sequence (whole entry): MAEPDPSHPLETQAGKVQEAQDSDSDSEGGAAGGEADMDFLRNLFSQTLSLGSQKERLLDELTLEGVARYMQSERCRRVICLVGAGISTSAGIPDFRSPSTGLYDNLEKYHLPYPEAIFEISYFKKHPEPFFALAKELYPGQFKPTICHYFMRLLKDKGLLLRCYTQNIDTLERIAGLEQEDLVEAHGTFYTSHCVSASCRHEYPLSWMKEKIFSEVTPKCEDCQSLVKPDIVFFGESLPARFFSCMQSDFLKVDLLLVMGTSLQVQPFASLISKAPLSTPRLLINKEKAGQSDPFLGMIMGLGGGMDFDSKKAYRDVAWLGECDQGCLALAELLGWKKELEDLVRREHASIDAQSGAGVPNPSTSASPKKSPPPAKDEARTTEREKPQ
The settings on record: HCT-116, 10 uM.

In assay [3] the target is T3, NAD-dependent protein deacetylase sirtuin-1 (Homo sapiens) (UniProt Q96EB6).
T3 sequence (whole entry): T1 sequence (Q96EB6 whole entry)
As to conditions: HCT-116, 10 uM.

Assay [4] addresses T4, NAD-dependent protein deacetylase sirtuin-2 (Homo sapiens, UniProt Q8IXJ6).
T4 sequence (Q8IXJ6 whole entry): T2 sequence (whole entry)
Nature of the assay: Inhibition of human recombinant SIRT2 using Fluor de Lys-SIRT as substrate incubated for 60 mins prior to substrate addition measured after 60 mins by fluorimetric analysis. The method, boiled down:
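Human recombinant SIRT2 preincubated with 1 mM NAD⁺ and serial compound dilutions for 60 min at 37 °C, then 25 μM Fluor de Lys-SIRT substrate added. Reaction stopped at 60 min with Developer II containing nicotinamide. Fluorescence read 45 min later at ex 360/em 460 nm. % inhibition taken against control wells. IC₅₀ obtained by regression of log[Inh] vs logit % inhibition; means of ≥3 experiments.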

The target in assay [5] is T5, NAD-dependent protein deacetylase sirtuin-3, mitochondrial (Homo sapiens, UniProt Q9NTG7).
T5 sequence (Q9NTG7 whole entry): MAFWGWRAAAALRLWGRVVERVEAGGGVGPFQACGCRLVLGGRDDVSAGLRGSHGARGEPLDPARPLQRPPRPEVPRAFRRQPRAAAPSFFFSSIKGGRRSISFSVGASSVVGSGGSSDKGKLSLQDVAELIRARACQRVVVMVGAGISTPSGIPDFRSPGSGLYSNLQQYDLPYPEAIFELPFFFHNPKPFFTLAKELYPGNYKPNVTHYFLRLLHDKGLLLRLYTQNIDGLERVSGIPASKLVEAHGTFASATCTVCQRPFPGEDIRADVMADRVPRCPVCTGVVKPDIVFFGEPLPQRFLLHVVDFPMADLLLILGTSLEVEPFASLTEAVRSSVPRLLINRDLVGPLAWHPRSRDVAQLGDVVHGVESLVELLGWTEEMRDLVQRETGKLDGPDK
Nature of the assay: Inhibition of human recombinant SIRT3 using Fluor de Lys-SIRT as substrate incubated for 60 mins prior to substrate addition measured after 60 mins by fluorimetric analysis.

Assay [6] concerns the target T3, NAD-dependent protein deacetylase sirtuin-1 (Homo sapiens). Nature of the assay: Inhibition of human recombinant SIRT1 using Fluor de Lys-SIRT as substrate at 100 uM incubated for 60 mins prior to substrate addition measured after 60 mins by fluorimetric analysis. The method, boiled down: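 Single-point SIRT1 test at 100 μM compound. Human recombinant enzyme with 1 mM NAD⁺ at 37 °C for 60 min, then 25 μM Fluor de Lys-SIRT substrate for 60 min. Stopped with nicotinamide developer; fluorescence read at 360/460 nm after 45 min. Inhibition expressed as % relative to uninhibited control wells.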

Active and inactive are the calls of the source. The calls are words filed in the database; no cut-off is given here.

For `N#C/C(=C\c1ccc(-c2cc(Cl)ccc2Cl)o1)C(=O)Nc1cccc2ncccc12`, the half-inhibitory concentration (IC50) in assay [1] is 30 µM. Also, the inhibition result in assay [2] is “Active”.

Regarding `NC(=O)C1CCCc2c1[nH]c1ccc(Cl)cc21` (stereo unspecified), the inhibition result in assay [3] was “Active”.

For the compound `NC(=O)c1ccccc1Nc1cccc(OCCc2cccc(F)c2)c1`, the results for the IC50 in assay [1], in assay [4] and in assay [5] were over 100 µM, 0.57 µM and over 300 µM, respectively.

On to `NC(=O)c1ccccc1Nc1ccc(OCc2ccccc2)cc1`, for which the values for the concentration for half-maximal inhibition (IC50) in assay [1] and in assay [4] were over 100 µM and 33 µM, respectively. For the same compound, the inhibition in assay [6] turned out to be 13%.

With `COC(=O)c1cccc(Nc2ccccc2C(N)=O)c1`, the half-maximal inhibitory concentration (IC50) in assay [1] and in assay [4] was over 100 µM each time.

Take `NC(=O)c1ccccc1Nc1cccc(NC(=O)c2ccccc2)c1`: the IC50 in assay [1] is over 100 µM; in assay [4], 57 µM.

`NC(=O)c1ccccc1Nc1ccc(/C=C/c2ccccc2)cc1`: the IC50 in assay [1] is over 100 µM; in assay [4], over 300 µM.

Regarding `CC(C)C(=O)Nc1ccc(Nc2ccccc2C(N)=O)cc1`, the IC50 in assay [1] and in assay [4] was over 100 µM each time.

As for `COc1ccc(Nc2ccccc2C(N)=O)cc1`, the figures for the IC50 in assay [1] and in assay [4] were over 100 µM and 80 µM, respectively.

As to `CN(C(=O)Cc1ccccc1)c1cccc(Nc2ccccc2C(N)=O)c1`, the 50% inhibitory concentration (IC50) in assay [1] and in assay [4] was over 100 µM in each case.
